According to ChEMBL document CHEMBL1629690, “Development of hexadecyloxypropyl tenofovir (CMX157) for treatment of infection caused by wild-type and nucleoside/nucleotide-resistant HIV” (Antimicrob Agents Chemother, 2010):

Tested on: Human immunodeficiency virus 1
Experiment: Antiviral activity against HIV1 isolate 211 harboring reverse transcriptase D67N/K70R/T215F/K219E/M184V mutant gene by phenosense assay relative to wild type
Format: functional
Settings: not given
In short: (§1)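 PhenoSense HIV recombinant virus assay: patient-derived HIV-1 with major NRTI resistance mutations tested against increasing drug concentrations to give inhibition curves. EC50 is the concentration giving 50% inhibition. Fold change is the test recombinant EC50 divided by the EC50 of a drug-sensitive wild-type reference virus. Panel of 30 NRTI-resistant isolates plus two wild-type viruses.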

Compound | fold change (FC)
C[C@H](Cn1cnc2c(N)ncnc21)OCP(=O)(O)O [TENOFOVIR ANHYDROUS] | 0.91

Tested on: Human immunodeficiency virus 1
Experiment: Antiviral activity against HIV1 isolate 194 harboring reverse transcriptase M41L/T215Y/M184V mutant gene by phenosense assay relative to wild type
Format: functional
Settings: not given
In short: (§2)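 Recombinant-virus PhenoSense HIV assay run on a panel of 30 NRTI-resistant HIV-1 mutants and two wild-type viruses. Each virus is tested across increasing drug concentrations to give an inhibition curve and EC50. Fold change is the test recombinant EC50 divided by the EC50 of the drug-sensitive wild-type reference virus.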

Compound | fold change (FC)
C[C@H](Cn1cnc2c(N)ncnc21)OCP(=O)(O)O [TENOFOVIR ANHYDROUS] | 1.3

Tested on: Human immunodeficiency virus 1
Experiment: Antiviral activity against HIV1 isolate 162 harboring reverse transcriptase A62V/V75I/F77L/Y115F/F116Y/Q151M/M184V mutant gene by phenosense assay relative to wild type
Format: functional
Settings: not given
In short: as §2

Compound | fold change (FC)
C[C@H](Cn1cnc2c(N)ncnc21)OCP(=O)(O)O [TENOFOVIR ANHYDROUS] | 1.4

Tested on: Human immunodeficiency virus 1
Experiment: Antiviral activity against HIV1 isolate 069 harboring reverse transcriptase D67E/T69SSG/V75M/M184V/L210W/T215Y mutant gene by phenosense assay
Format: functional, organism-based
Settings: Human immunodeficiency virus 1, isolate 069
In short: as §2

Compound | EC50
C[C@H](Cn1cnc2c(N)ncnc21)OCP(=O)(O)O [TENOFOVIR ANHYDROUS] | 3600 nM

Tested on: Human immunodeficiency virus 1
Experiment: Antiviral activity against HIV1 isolate 203 harboring reverse transcriptase M41L/L210W/T215Y/M184V mutant gene by phenosense assay
Format: functional, organism-based
Settings: Human immunodeficiency virus 1, isolate 203
In short: as §1

Compound | EC50
C[C@H](Cn1cnc2c(N)ncnc21)OCP(=O)(O)O [TENOFOVIR ANHYDROUS] | 750 nM

Tested on: Human immunodeficiency virus 1
Experiment: Antiviral activity against HIV1 isolate 069 harboring reverse transcriptase D67E/T69SSG/V75M/M184V/L210W/T215Y mutant gene by phenosense assay relative to wild type
Format: functional
Settings: not given
In short: as §2

Compound | fold change (FC)
C[C@H](Cn1cnc2c(N)ncnc21)OCP(=O)(O)O [TENOFOVIR ANHYDROUS] | 4.7

Tested on: Human immunodeficiency virus 1
Experiment: Antiviral activity against HIV1 isolate 203 harboring reverse transcriptase M41L/L210W/T215Y/M184V mutant gene by phenosense assay relative to wild type
Format: functional
Settings: not given
In short: as §1

Compound | fold change (FC)
C[C@H](Cn1cnc2c(N)ncnc21)OCP(=O)(O)O [TENOFOVIR ANHYDROUS] | 0.97

Tested on: Human immunodeficiency virus 1
Experiment: Antiviral activity against HIV1 isolate 063 harboring reverse transcriptase M41L/D67N/K70R/M184V/L210W/T215Y/K219E mutant gene by phenosense assay
Format: functional, organism-based
Settings: Human immunodeficiency virus 1, isolate 063
In short: as §2

Compound | EC50
C[C@H](Cn1cnc2c(N)ncnc21)OCP(=O)(O)O [TENOFOVIR ANHYDROUS] | 1700 nM

Tested on: Human immunodeficiency virus 1
Experiment: Antiviral activity against HIV1 isolate 206 harboring reverse transcriptase D67N/K70R mutant gene by phenosense assay relative to wild type
Format: functional
Settings: not given
In short: as §1

Compound | fold change (FC)
C[C@H](Cn1cnc2c(N)ncnc21)OCP(=O)(O)O [TENOFOVIR ANHYDROUS] | 2.6

Tested on: Human immunodeficiency virus 1
Experiment: Antiviral activity against HIV1 isolate 188 harboring reverse transcriptase T215Y/M184V mutant gene by phenosense assay
Format: functional, organism-based
Settings: Human immunodeficiency virus 1, isolate 188
In short: as §2

Compound | EC50
C[C@H](Cn1cnc2c(N)ncnc21)OCP(=O)(O)O [TENOFOVIR ANHYDROUS] | 620 nM

Tested on: Human immunodeficiency virus 1
Experiment: Antiviral activity against HIV1 isolate 071 harboring reverse transcriptase 65R/S68N/184V mutant gene by phenosense assay relative to wild type
Format: functional
Settings: not given
In short: as §2

Compound | fold change (FC)
C[C@H](Cn1cnc2c(N)ncnc21)OCP(=O)(O)O [TENOFOVIR ANHYDROUS] | 1.2

Tested on: Human immunodeficiency virus 1
Experiment: Antiviral activity against HIV1 isolate 153 harboring reverse transcriptase L74V mutant gene by phenosense assay
Format: functional, organism-based
Settings: Human immunodeficiency virus 1, isolate 153
In short: as §2

Compound | EC50
C[C@H](Cn1cnc2c(N)ncnc21)OCP(=O)(O)O [TENOFOVIR ANHYDROUS] | 480 nM

Tested on: Human immunodeficiency virus 1
Experiment: Antiviral activity against HIV1 isolate 067 harboring reverse transcriptase A62V/D67G/T69SVG/V75I/T215I mutant gene by phenosense assay
Format: functional, organism-based
Settings: Human immunodeficiency virus 1, isolate 067
In short: as §2

Compound | EC50
C[C@H](Cn1cnc2c(N)ncnc21)OCP(=O)(O)O [TENOFOVIR ANHYDROUS] | 17000 nM

Tested on: Human immunodeficiency virus 1
Experiment: Antiviral activity against HIV1 isolate 212 harboring reverse transcriptase L210W/T215Y mutant gene by phenosense assay relative to wild type
Format: functional
Settings: not given
In short: as §1

Compound | fold change (FC)
C[C@H](Cn1cnc2c(N)ncnc21)OCP(=O)(O)O [TENOFOVIR ANHYDROUS] | 1.3

Tested on: Human immunodeficiency virus 1
Experiment: Antiviral activity against HIV1 isolate 070 harboring reverse transcriptase 65R/S68G mutant gene by phenosense assay relative to wild type
Format: functional
Settings: not given
In short: as §2

Compound | fold change (FC)
C[C@H](Cn1cnc2c(N)ncnc21)OCP(=O)(O)O [TENOFOVIR ANHYDROUS] | 1.7

Tested on: Human immunodeficiency virus 1
Experiment: Antiviral activity against HIV1 isolate 192 harboring reverse transcriptase M41L/T215Y mutant gene by phenosense assay relative to wild type
Format: functional
Settings: not given
In short: as §2

Compound | fold change (FC)
C[C@H](Cn1cnc2c(N)ncnc21)OCP(=O)(O)O [TENOFOVIR ANHYDROUS] | 1.8

Tested on: Human immunodeficiency virus 1
Experiment: Antiviral activity against HIV1 isolate 201 harboring reverse transcriptase M41L/L210W/T215Y mutant gene by phenosense assay
Format: functional, organism-based
Settings: Human immunodeficiency virus 1, isolate 201
In short: as §2

Compound | EC50
C[C@H](Cn1cnc2c(N)ncnc21)OCP(=O)(O)O [TENOFOVIR ANHYDROUS] | 2300 nM

Tested on: Human immunodeficiency virus 1
Experiment: Antiviral activity against HIV1 isolate 215 harboring reverse transcriptase D67N/K70E mutant gene by phenosense assay
Format: functional, organism-based
Settings: Human immunodeficiency virus 1, isolate 215
In short: as §1

Compound | EC50
C[C@H](Cn1cnc2c(N)ncnc21)OCP(=O)(O)O [TENOFOVIR ANHYDROUS] | 740 nM
